For series [1], the target named is T1, Acyl-CoA desaturase 1 (Rattus norvegicus, UniProt P07308).
T1 sequence (P07308 whole entry): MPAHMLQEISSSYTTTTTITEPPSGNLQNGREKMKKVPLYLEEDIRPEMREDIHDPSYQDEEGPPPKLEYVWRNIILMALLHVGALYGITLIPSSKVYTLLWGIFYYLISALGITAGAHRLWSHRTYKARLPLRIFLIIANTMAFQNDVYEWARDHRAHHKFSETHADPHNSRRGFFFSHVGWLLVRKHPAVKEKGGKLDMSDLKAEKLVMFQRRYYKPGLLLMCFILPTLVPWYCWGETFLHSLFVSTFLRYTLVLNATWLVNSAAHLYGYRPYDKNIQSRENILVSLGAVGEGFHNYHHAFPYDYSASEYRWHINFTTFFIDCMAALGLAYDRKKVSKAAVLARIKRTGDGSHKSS
Put plainly: Inhibition of rat SCD1 by rat microsomal assay. The essentials:
(§1)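 Microsomal desaturase activity was measured in 100 mM Tris HCl pH 7.3 with 2 mM NADH and [9,10-3H]stearoyl-CoA for 15 min at room temperature. The reaction was stopped on ice with trichloroacetic acid, then passed through activated charcoal, and tritium in the filtrate was counted. Compounds were tested in 2% DMSO final. Percent inhibition = (total−sample)/(total−blank)×100, with the blank set by 10⁻⁴ M of a standard inhibitor.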

Series [2] in a line: Cmax in rat at 10 mg/kg. It is filed as ADME, organism-based. Set-up: dose 10 mg/kg. As to conditions: in vivo. In outline:
(§2)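 Rats were given a single 10 mg/kg dose. Plasma exposure (AUC, Cmax) was determined, and drug concentrations in plasma, brain and liver were measured at 6 h post-dose. The liver/plasma ratio was taken from the 6 h levels.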

Series [3] is described as follows: Ratio of drug level in liver to plasma of rat at 10 mg/kg measured after 6 hrs. On the set-up: dose 10 mg/kg. In kind it is ADME, organism-based. In outline: as §2
Series [4] can be described thus: Drug level in liver in rat at 10 mg/kg measured after 6 hrs. In kind it is ADME, organism-based. On the set-up: dose 10 mg/kg. As to conditions: read-out: Drug uptake. The essentials: as §2
A further series relates to Rattus norvegicus. The series is described as follows: AUC in rat at 10 mg/kg. In kind it is ADME, organism-based, Plasma. On the set-up: dose 10 mg/kg. As to conditions: in vivo. The essentials:
as §2

Series [5] is described as follows: Plasma concentration in rat at 10 mg/kg measured after 6 hrs. It is filed as ADME, organism-based. On the set-up: dose 10 mg/kg. In outline: as §2
Series [6] concerns the target T2, Acyl-CoA desaturase 1 (Mus musculus, UniProt P13516).
T2 sequence (P13516 whole entry): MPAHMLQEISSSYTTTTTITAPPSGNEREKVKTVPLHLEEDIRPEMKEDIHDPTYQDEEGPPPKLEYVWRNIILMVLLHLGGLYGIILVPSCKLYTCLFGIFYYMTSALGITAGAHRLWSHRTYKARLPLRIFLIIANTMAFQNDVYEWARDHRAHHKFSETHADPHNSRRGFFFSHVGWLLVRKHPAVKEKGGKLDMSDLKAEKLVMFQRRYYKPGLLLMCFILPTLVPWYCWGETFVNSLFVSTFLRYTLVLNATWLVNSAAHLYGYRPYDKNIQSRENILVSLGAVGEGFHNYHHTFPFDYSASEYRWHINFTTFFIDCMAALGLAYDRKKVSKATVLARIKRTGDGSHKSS
The series is described as follows: Inhibition of mouse SCD1. The essentials:
as §1

pIC50: −log10 of the molar value.

The term pIC50 denotes the negative decadic logarithm of the IC50, by convention in mol/L. The low end stands for a large IC50, the high end for a small IC50. Take `Fc1cccc2c1CCC1(CCN(c3ccc(-c4nnc(Cc5cccnc5)o4)nn3)CC1)O2`: the pIC50 against Acyl-CoA desaturase 1 [1] is 8.70.
As to `Cc1c(C(=O)Nc2ccn(C)n2)ncn1Cc1cccc(C(F)(F)F)c1`, the pIC50 against Acyl-CoA desaturase 1 [1] is 7.93.
For orientation: Cmax means the maximum level reached in the sampled fluid or tissue. As a reminder, the Kp is the ratio of the level in a tissue or fluid to that in plasma or blood. In series [2], `N#Cc1cnc(N2CCC3(CC2)CCN(Cc2cccc(C(F)(F)F)c2)c2ccccc2O3)s1` had a Cmax of 105 ng/g. The pIC50 against Acyl-CoA desaturase 1 [1] is 9.00. The partition ratio (Kp) at 6 h in series [3] stood at 20. Also, the results for the concentration at 6 h in series [4] and in series [5] were 1510 ng/g and 72 ng/g, respectively. The compound further returned an AUC with Rattus norvegicus of 383 ng·h/g.
Take `CNC(=O)c1cnc(N2CCC3(CC2)CCN(Cc2cccc(C(F)(F)F)c2)c2ccccc2O3)s1`: the pIC50 on Acyl-CoA desaturase 1 [1] is 8.52. The compound further registered an AUC with Rattus norvegicus of 0 ng·h/g.
For the compound `CNC(=O)c1cnc(N2CCC3(CC2)CCN(Cc2ccc(C(C)(C)C)cc2)c2ccccc2O3)s1`, the pIC50 on Acyl-CoA desaturase 1 [1] was 8.40.
Turning to `NC(=O)c1cnc(N2CCC3(CC2)CCN(Cc2cccc(C(F)(F)F)c2)c2ccccc2O3)s1`, the Cmax in series [2] turned out to be 45 ng/g. Besides, the pIC50 on Acyl-CoA desaturase 1 [1] is 8.52. In addition, the concentration at 6 h in series [4] is < 10 ng/g. The compound further returned an AUC with Rattus norvegicus of 58 ng·h/g.
For `O=C(O)c1ccc(N2CCC3(CC2)CCN(Cc2cccc(C(F)(F)F)c2)c2ccccc2O3)nn1`, on Acyl-CoA desaturase 1 [1], the pIC50 is 5.33.
`NC(=O)c1ccc(N2CCC3(CC2)CCN(Cc2cccc(C(F)(F)F)c2)c2ccccc2O3)nn1`: the pIC50 against Acyl-CoA desaturase 1 [1] was 8.00.
Still for that read-out and setting: the value for `CCCNC(=O)c1ccc(N2CCC3(CC2)CCN(Cc2cccc(C(F)(F)F)c2)c2ccccc2O3)nn1` was 6.89; that for `O=C(NCCC1CC1)c1cnc(N2CCC3(CC2)CCN(Cc2cccc(C(F)(F)F)c2)c2ccccc2O3)s1` was 6.03; that for `O=C(NCCC1CC1)c1ccc(N2CCC3(CC2)CCN(Cc2cccc(C(F)(F)F)c2)c2ccccc2O3)cc1` was 5.66.
In turn, `O=C(NCCC1CC1)c1ccc(N2CCC3(CC2)CCN(Cc2cccc(C(F)(F)F)c2)c2ccccc2O3)nc1` displayed a maximum concentration (Cmax) in series [2] of 45 ng/g. This compound showed a pIC50 on Acyl-CoA desaturase 1 [1] of 7.92. In addition, the concentration at 6 h in series [4] was < 10 ng/g. The compound also came in with an AUC in the series on Rattus norvegicus of 23 ng·h/g.
As to `O=C(NCCC1CC1)c1ccc(N2CCC3(CC2)CCN(Cc2cccc(C(F)(F)F)c2)c2ccccc2O3)nn1`, the highest concentration (Cmax) in series [2] is 209 ng/g. This compound gave a pIC50 at Acyl-CoA desaturase 1 [1] of 8.40. Moreover, the concentration at 6 h in series [4] is < 10 ng/g. In addition, the AUC in the series with Rattus norvegicus was determined as 105 ng·h/g.
For the compound `CC(C)(C)c1ccc(CN2CCC3(CCN(c4ccc(C(=O)NCCC5CC5)nn4)CC3)Oc3ccccc32)cc1`, at Acyl-CoA desaturase 1 [1], the negative logarithm of the IC50 (pIC50) is 7.40.
For `CC(C)(C)c1ccc(CC(=O)N2CCC3(CC2)CCN(CC#N)c2ccccc2O3)cc1`, the negative logarithm of the IC50 (pIC50) at Acyl-CoA desaturase 1 [1] was 6.36.
`CC(C)(C)c1ccc(CN2CCC3(CCN(C(=O)CNC(=O)c4cccnc4)CC3)Oc3ccccc32)cc1`: the Cmax in series [2] is 169 ng/g. This compound also showed a negative-log IC50 (pIC50) at Acyl-CoA desaturase 1 [1] of 5.82. For the same compound, the Kp at 6 h in series [3] was 13. The concentration at 6 h in series [4] stood at 232 ng/g; in series [5], 18 ng/g. The compound also returned an AUC in the series on Rattus norvegicus of 341 ng·h/g.
For `CC(C)(C)c1ccc(CN2CCC3(CCN(C(=O)CNC(=O)c4ccco4)CC3)Oc3ccccc32)cc1`, the negative-log IC50 (pIC50) at Acyl-CoA desaturase 1 [1] was 7.72.
On Acyl-CoA desaturase 1 [1], `O=C(NCC(=O)N1CCC2(CC1)CCN(Cc1cccc(C(F)(F)F)c1)c1ccccc1O2)c1ccco1` showed a pIC50 of 6.42.
The same measure, in the same setting: next, `O=C(NCC(=O)N1CCC2(CC1)CCN(Cc1cccc(C(F)(F)F)c1)c1ccccc1O2)c1ccccc1`: 5.59; `CC(=O)NCC(=O)N1CCC2(CC1)CCN(Cc1ccc(C)cc1)c1ccccc1O2`: 5.96.
Consider `CCc1ccc(CN2CCC3(CCN(C(=O)CNC(C)=O)CC3)Oc3ccccc32)cc1`, for which the highest concentration (Cmax) in series [2] is 579 ng/g. The compound further showed a pIC50 against Acyl-CoA desaturase 1 [1] of 7.24. Further, the concentration at 6 h in series [4] is < 100 ng/g; in series [5], 19 ng/g. The compound also displayed an AUC with Rattus norvegicus of 1288 ng·h/g.
For `CC(=O)NCC(=O)N1CCC2(CC1)CCN(CCc1ccc(C(C)C)cc1)c1ccccc1O2`, the concentration in series [2] peaked (Cmax) at 875 ng/g. Further, on Acyl-CoA desaturase 1 [1], the negative-log IC50 (pIC50) was 7.38. Also, the Kp at 6 h in series [3] turned out to be 17. Besides, the concentration at 6 h came out at 1660 ng/g in series [4] and 100 ng/g in series [5]. The AUC in the series on Rattus norvegicus was 2608 ng·h/g.
On to `CC(=O)NCC(=O)N1CCC2(CC1)CCN(Cc1ccc(C(C)(C)C)cc1)c1ccccc1O2`, for which the concentration in series [2] peaked (Cmax) at 1100 ng/g. For the same compound, the negative-log IC50 (pIC50) against Acyl-CoA desaturase 1 [1] was 7.77. Moreover, in series [3], the partition ratio (Kp) at 6 h turned out to be 13. For the same compound, the concentration at 6 h in series [4] came out at 2670 ng/g; in series [5] it was 210 ng/g. In the series with Rattus norvegicus, the AUC is 3464 ng·h/g.
On Acyl-CoA desaturase 1 [1], `CC(=O)NCC(=O)N1CCC2(CC1)CCN(Cc1cccc(Cl)c1)c1ccccc1O2` showed a negative logarithm of the IC50 (pIC50) of 6.08.
The compound `COc1cccc(CN2CCC3(CCN(C(=O)CNC(C)=O)CC3)Oc3ccccc32)c1` gave a negative-log IC50 (pIC50) at Acyl-CoA desaturase 1 [1] of 5.74.
Turning to `CC(=O)NCC(=O)N1CCC2(CC1)CCN(Cc1cccc(OC(F)(F)F)c1)c1ccccc1O2`, the negative logarithm of the IC50 (pIC50) on Acyl-CoA desaturase 1 [1] was 6.17.
`CC(=O)NCC(=O)N1CCC2(CC1)CCN(Cc1cccc(C(F)(F)F)c1)c1ccccc1O2` showed a pIC50 on Acyl-CoA desaturase 1 [1] of 7.49.
At Acyl-CoA desaturase 1 [1], `CC(=O)NCC(=O)N1CCC2(CC1)CCN(Cc1ccc(F)cc1)c1ccccc1O2` showed a negative-log IC50 (pIC50) of 6.34.
As for `CC(=O)NCC(=O)N1CCC2(CC1)CCN(Cc1ccc(Cl)cc1)c1ccccc1O2`, the pIC50 at Acyl-CoA desaturase 1 [1] is < 5.00.
As to `CC(=O)NCC(=O)N1CCC2(CC1)CCN(Cc1ccccc1F)c1ccccc1O2`, the negative-log IC50 (pIC50) at Acyl-CoA desaturase 1 [1] was < 5.00.
The same measure, in the same setting: next, `CC(=O)NCC(=O)N1CCC2(CC1)CCN(Cc1ccccc1Cl)c1ccccc1O2`: 5.92; `CC(=O)NCC(=O)N1CCC2(CC1)CCN(Cc1ccccc1C)c1ccccc1O2`: 5.92; `CCc1ccccc1CN1CCC2(CCN(C(=O)CNC(C)=O)CC2)Oc2ccccc21`: 6.37.
Still for that read-out and setting: next, `COc1ccccc1CN1CCC2(CCN(C(=O)CNC(C)=O)CC2)Oc2ccccc21`: 5.54.
`CC(=O)NCC(=O)N1CCC2(CC1)CCN(Cc1cccc(F)c1)c1ccccc1O2`: the negative-log IC50 (pIC50) against Acyl-CoA desaturase 1 [1] was < 5.00.
`CC(=O)NCC(=O)N1CCC2(CC1)CCN(CCC(C)C)c1ccccc1O2`: the negative-log IC50 (pIC50) against Acyl-CoA desaturase 1 [6] is 5.19.
At Acyl-CoA desaturase 1 [1], `CC(=O)NCC(=O)N1CCC2(CC1)CCN(Cc1ccccc1)c1ccccc1O2` gave a negative-log IC50 (pIC50) of 5.92.
Consider `CC(=O)NCC(=O)N1CCC2(CC1)CCN(CC(C)C)c1ccccc1O2`, for which, at Acyl-CoA desaturase 1 [1], the pIC50 was < 5.00.
For `CCCN1CCC2(CCN(C(=O)CNC(C)=O)CC2)Oc2ccccc21`, the pIC50 against Acyl-CoA desaturase 1 [1] is < 5.00.
`CC(=O)NCC(=O)N1CCC2(CC1)CCN(c1ccccc1)c1ccccc1O2`: the negative logarithm of the IC50 (pIC50) against Acyl-CoA desaturase 1 [1] is < 5.00.
At Acyl-CoA desaturase 1 [1], `CC(=O)NCC(=O)N1CCC2(CC1)CCN(CCc1ccccc1)c1ccccc1O2` gave a pIC50 of 5.80.
Consider `COc1ccc(C(F)(F)F)c(C(=O)N2CCN(c3ccc(C(=O)NCCCc4ccccc4)cn3)CC2)c1`, for which, on Acyl-CoA desaturase 1 [1], the pIC50 was 7.00.
On Acyl-CoA desaturase 1 [1], `O=C(O)Cn1nnc(-c2cc(N3CCC(Oc4ccccc4C(F)(F)F)CC3)no2)n1` had a pIC50 of 8.52.
The compound `O=C(CO)Nc1ccc2ncn(Cc3ccc(Cl)c(Cl)c3)c(=O)c2c1` showed a negative-log IC50 (pIC50) against Acyl-CoA desaturase 1 [1] of 6.58.

The record behind these values is ChEMBL document CHEMBL2311288, “Discovery of liver-targeted inhibitors of stearoyl-CoA desaturase (SCD1)” (Bioorg Med Chem Lett, 2013).
